Legend:
[1] = Absolute oral bioavailability evaluated in 0.5% methylcellulose suspentionat a dose of 20 mg/kg orally; format: ADME, organism-based; conditions: eutheria, in vivo
Summary of the method: (§1)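 Fasted male Wistar rats, groups of 3–4, given a single 20 mg/kg dose po or iv in the stated vehicle. Heparinized plasma was drawn from a jugular-vein cannula at serial times out to 24 h and assayed by validated HPLC-fluorescence. Absolute bioavailability is the dose-normalized ratio of AUC after po dosing to AUC after iv dosing.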

Mus musculus [2] = assay: Concentration in forebrain after intravenous injection evaluated after 10 min. at a dose of 1 mg/kg; format: functional
Summary of the method: (§2)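 Ex vivo binding: mice were dosed iv with compound or vehicle, given either as saline or as 10% EtOH–60% propylene glycol–30% saline. Forebrains were taken at 5, 10 or 20 min, homogenized in HEPES buffer with bacitracin at pH 7.2, and incubated with 50 pM [125I]BH-CCK8s for 2 h at 22 °C. After filtration, bound radioligand was gamma-counted and read against calibration curves prepared in vehicle tissue. Detection limit was about 1 pmol/forebrain. n = 3–13.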

[3] = target: T1, Cholecystokinin receptor type A (Rattus norvegicus, UniProt P30551); assay: Inhibitory concentration against radioligand [125I]Bolton-Hunter labeled CCK-8 to cholecystokinin type A receptor in the rat pancreas
T1 sequence (P30551 whole entry): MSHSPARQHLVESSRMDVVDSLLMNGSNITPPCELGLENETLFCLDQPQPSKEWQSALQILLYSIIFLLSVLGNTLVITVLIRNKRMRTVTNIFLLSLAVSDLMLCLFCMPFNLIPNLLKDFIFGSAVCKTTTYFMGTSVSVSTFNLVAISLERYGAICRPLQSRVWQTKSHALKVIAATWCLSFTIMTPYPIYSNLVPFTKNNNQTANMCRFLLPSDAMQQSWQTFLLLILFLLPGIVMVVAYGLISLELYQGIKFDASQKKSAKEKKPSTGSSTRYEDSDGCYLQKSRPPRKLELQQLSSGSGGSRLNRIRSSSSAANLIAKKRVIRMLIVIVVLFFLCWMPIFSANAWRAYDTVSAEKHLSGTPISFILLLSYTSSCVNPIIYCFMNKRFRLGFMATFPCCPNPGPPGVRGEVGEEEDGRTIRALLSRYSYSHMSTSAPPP

[4] = Pharmacokinetic parameter half-life was evaluated in HP-beta-CD solution at a dose of 20 mg/kg orally; format: ADME, organism-based; design: dose 20 mg/kg, route oral; conditions: in vivo, po
Summary of the method: (§3)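 Fasted male Wistar rats, groups of 3–4, given a single oral 20 mg/kg dose in the stated vehicle. Heparinized plasma was collected from an implanted jugular-vein cannula at serial times out to 24 h, kept frozen, and assayed by validated HPLC-fluorescence. Cmax, tmax, AUC(0–∞) and terminal t1/2 were obtained by noncompartmental analysis. Values are means (%RSD).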

[5] = Maximum plasma concentration evaluated in 100% PEG solution at a dose of 20 mg/kg orally; format: ADME, organism-based; design: dose 20 mg/kg, route oral; conditions: po; summary of the method: as §3
[6] = Maximum plasma concentration was evaluated in 0.5% methylcellulose suspension at a dose of 20 mg/kg orally; format: ADME, organism-based; design: dose 20 mg/kg, route oral; conditions: po; summary of the method: as §3
[7] = Pharmacokinetic parameter tmax was evaluated in DMA:H2O solution at a dose of 20 mg/kg orally; format: ADME, organism-based; design: dose 20 mg/kg, route oral; conditions: in vivo, po; summary of the method: as §3
[8] = Absolute oral bioavailability was evaluated in 100% PEG solution at a dose of 20 mg/kg orally; format: ADME, organism-based; conditions: eutheria, in vivo; summary of the method: as §1
[9] = Oral bioavailability (dosed in HP-beta-CD solution) (dose 20 mg/kg p.o.); format: ADME, organism-based; conditions: eutheria, in vivo; summary of the method: as §1
[10] = Pharmacokinetic parameter AUC was evaluated in 100% PEG solution at a dose of 20 mg/kg orally; format: ADME, organism-based; design: dose 20 mg/kg, route oral; conditions: in vivo, po; summary of the method: as §3
[11] = Maximum plasma concentration evaluated in HP-beta-CD solution at a dose of 20 mg/kg orally; format: ADME, organism-based; design: dose 20 mg/kg, route oral; conditions: po; summary of the method: as §3
Mus musculus [12] = assay: Concentration in forebrain after intravenous injection evaluated after 5 min. at a dose of 1 mg/kg; format: functional; summary of the method: as §2
[13] = Pharmacokinetic parameter tmax was evaluated in HP-beta-CD solution at a dose of 20 mg/kg orally; format: ADME, organism-based; design: dose 20 mg/kg, route oral; conditions: in vivo, po; summary of the method: as §3
[14] = Ratio of IC50 towards CCK-A receptor and CCK-B receptor
[15] = Pharmacokinetic parameter half-life was evaluated in 100% PEG solution; format: ADME, organism-based; conditions: in vivo; summary of the method: as §3
[16] = Pharmacokinetic parameter AUC was evaluated in 0.5% methylcellulose suspension at a dose of 20 mg/kg orally; format: ADME, organism-based; design: dose 20 mg/kg, route oral; conditions: in vivo, po; summary of the method: as §3
[17] = Maximum plasma concentration was evaluated in DMA:H2O solution at a dose of 20 mg/kg orally; format: ADME, organism-based; design: dose 20 mg/kg, route oral; conditions: po; summary of the method: as §3
[18] = Pharmacokinetic parameter tmax was evaluated in 100% PEG solution at a dose of 20 mg/kg orally; format: ADME, organism-based; design: dose 20 mg/kg, route oral; conditions: in vivo, po; summary of the method: as §3
[19] = Pharmacokinetic parameter half-life was evaluated in DMA:H2O solution at a dose of 20 mg/kg orally; format: ADME, organism-based; design: dose 20 mg/kg, route oral; conditions: in vivo, po; summary of the method: as §3
[20] = Pharmacokinetic parameter AUC was evaluated in DMA:H2O solution at a dose of 20 mg/kg orally; format: ADME, organism-based; design: dose 20 mg/kg, route oral; conditions: in vivo, po; summary of the method: as §3
[21] = Pharmacokinetic parameter tmax evaluated in 0.5% methylcellulose suspension at a dose of 20 mg/kg orally; format: ADME, organism-based; design: dose 20 mg/kg, route oral; conditions: in vivo, po; summary of the method: as §3
Mus musculus [22] = assay: Concentration in forebrain after intravenous injection evaluated after 20 min. at a dose of 1 mg/kg; format: functional; summary of the method: as §2
[23] = Absolute oral bioavailability was evaluated in DMA:H2O solution at a dose of 20 mg/kg orally; format: ADME, organism-based; conditions: eutheria, in vivo; summary of the method: as §1
[24] = target: T2, Gastrin/cholecystokinin type B receptor (Mus musculus, UniProt P56481); assay: Inhibitory concentration against radioligand [125I]Bolton-Hunter labeled CCK-8 to cholecystokinin type B receptor in the mouse cerebral cortex; format: tissue-based
T2 sequence (P56481 whole entry): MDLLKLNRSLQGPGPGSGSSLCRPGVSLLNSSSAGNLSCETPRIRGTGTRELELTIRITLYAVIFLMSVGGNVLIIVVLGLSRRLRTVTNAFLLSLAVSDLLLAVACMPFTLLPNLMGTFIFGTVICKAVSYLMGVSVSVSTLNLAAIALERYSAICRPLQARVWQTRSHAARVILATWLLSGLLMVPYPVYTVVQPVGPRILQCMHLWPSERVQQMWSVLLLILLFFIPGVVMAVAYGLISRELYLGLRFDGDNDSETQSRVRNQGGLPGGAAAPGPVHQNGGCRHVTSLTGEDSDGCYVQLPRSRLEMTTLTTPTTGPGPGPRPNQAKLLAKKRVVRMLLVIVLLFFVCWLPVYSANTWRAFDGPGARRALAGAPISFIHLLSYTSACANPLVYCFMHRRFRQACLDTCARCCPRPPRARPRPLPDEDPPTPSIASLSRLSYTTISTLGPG

[25] = Pharmacokinetic parameter AUC was evaluated in HP-beta-CD solution at a dose of 20 mg/kg orally; format: ADME, organism-based; design: dose 20 mg/kg, route oral; conditions: in vivo, po; summary of the method: as §3

- bioavailability [1]: 2%
- IC50 [3]: 780 nM
- half-life [4]: 1.5 h
- Cmax [5]: 167 ng/mL
- Cmax [6]: 42 ng/mL
- Tmax [7]: 1.2 h
- bioavailability [8]: 9.6%
- bioavailability [9]: 16%
- AUC [10]: 886 ng·h/mL
- Cmax [11]: 416 ng/mL
- Tmax [13]: 0.9 h
- Ratio [14]: 123
- half-life [15]: 1.1 h
- AUC [16]: 188 ng·h/mL
- Cmax [17]: 212 ng/mL
- Tmax [18]: 2.8 h
- half-life [19]: 2.3 h
- AUC [20]: 890 ng·h/mL
- Tmax [21]: 2.9 h
- bioavailability [23]: 9.6%
- IC50 [24]: 6.3 nM
- AUC [25]: 1440 ng·h/mL
Compound: C[C@](Cc1c[nH]c2ccccc12)(NC(=O)OC1C2CC3CC(C2)CC1C3)C(=O)N[C@H](CO)Cc1ccccc1 (stereo not given in full)
- Brain level (Mus musculus [2]): 68 pmol/forebrain
- Brain level (Mus musculus [12]): 40 pmol/forebrain
- Brain level (Mus musculus [22]): 43 pmol/forebrain

Source: ChEMBL document CHEMBL1131203, “Second generation "peptoid" CCK-B receptor antagonists: identification and development of N-(adamantyloxycarbonyl)-alpha-methyl-(R)-tryptophan derivative (CI-1015) with an improved pharmacokinetic profile” (J Med Chem, 1998)
